Screens (PubChem BioAssay)
An excerpt weighted towards active compounds, which were near 1.5% of everything screened.
Wee1 degr inh: blocks degradation of human Wee1 kinase. HeLa Luc-Wee1K328M stability, luciferase luminescence; 100% = proteasome inhibitor MG132 effect. reporter increase, % at 5 µM. hit rate 1.2% among 220,000. AID 1321;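 active = activation above the mean of all tested compounds plus 3 SD, set per screening run, cut at about 8.8% in these data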;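 note: cells exposed to compound for 20 h before luminescence read; 0% = DMSO alone and 100% = MG132 at 30 µM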
Target sequence (P30291 whole entry K328M): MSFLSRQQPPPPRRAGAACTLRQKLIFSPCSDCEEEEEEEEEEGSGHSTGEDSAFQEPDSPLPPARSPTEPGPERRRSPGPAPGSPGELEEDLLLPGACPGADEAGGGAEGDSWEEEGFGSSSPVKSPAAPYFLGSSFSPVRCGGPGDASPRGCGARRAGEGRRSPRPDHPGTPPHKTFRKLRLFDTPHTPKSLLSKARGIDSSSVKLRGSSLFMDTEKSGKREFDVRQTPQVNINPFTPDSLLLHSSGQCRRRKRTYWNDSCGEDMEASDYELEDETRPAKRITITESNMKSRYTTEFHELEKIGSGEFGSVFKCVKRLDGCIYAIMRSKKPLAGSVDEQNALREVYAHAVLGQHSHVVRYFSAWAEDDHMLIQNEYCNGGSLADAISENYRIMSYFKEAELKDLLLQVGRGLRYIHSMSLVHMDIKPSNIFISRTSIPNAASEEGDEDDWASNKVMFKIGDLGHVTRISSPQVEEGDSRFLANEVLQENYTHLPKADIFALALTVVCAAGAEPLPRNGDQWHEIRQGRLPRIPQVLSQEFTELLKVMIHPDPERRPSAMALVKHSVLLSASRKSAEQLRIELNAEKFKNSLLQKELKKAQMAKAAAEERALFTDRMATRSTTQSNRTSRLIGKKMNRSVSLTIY
m-calpain inh: inhibitors of pig calpain II; purified calpain II, fluorogenic peptide substrate, 30 min; inhibition, % at 16 µM; hit rate 0.37% among 220,000; AID 1236;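 active = inhibition above about 50%, limit read from the data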
MDM2 E3 inh: inhibitors of human Mdm2 E3 ubiquitin ligase. Q00987. cell-based MDM2 ubiquitination luciferase reporter, 2 h; 0 = plate control, 100 = twice control, blank-subtracted. signal enhancement, % at 5 µM. hit rate 0.11% among 210,000. AID 1230;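 active = signal enhancement of 30% or more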;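 note: luminescence tracks abundance of the self-degrading MDM2-luciferase fusion protein; higher signal means inhibition of MDM2 E3 ligase activity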
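Timing – 2 h compound exposure at 37 °C · Assay system – mammalian cells stably expressing self-ubiquitinating, self-degrading MDM2 E3–luciferase fusion · Amount – 2000 cells seeded into each well · Measure – % luminescence enhancement versus blank-corrected plate control mean · Measured by – SteadyLite luminescence, 15 min reagent step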
Hsp70 act: switches on Hsp70 transcription | activation, % at 10 µM | hit rate 0.04% among 200,000 | HeLa Hsp70 promoter luciferase reporter, luminescence; scaled: vehicle 0, proteasome-inhibitor control 100%;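 active = activation above the mean across all tested compounds plus 3 SD, cutoff set per campaign, cut at about 5.5% in these data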;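 note: 100% = MG132 at 30 µM as the positive control and 0% = DMSO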
Pf gamet viab: kills late stage P. falciparum gametocytes; P. falciparum stage V gametocytes, ATP luminescence, 24 h; inhibition, % at 10.9 µM; hit rate 0.065% among 150,000;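 active = inhibition above the mean plus 3 SD of compounds within the control limits, set per campaign, cut at about 38% in these data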;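 note: 0% = DMSO wells and 100% = medium only without gametocytes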
* = called active by the depositor; . = not tested or not shown.

SMILES	Wee1 degr inh	m-calpain inh	MDM2 E3 inh	Hsp70 act	Pf gamet viab
Cc1cc(C)c(S(=O)(=O)NC2CC3CCC2C3)c(C)c1 (stereo not given)	.	.	.	.	-9
O=C1CC(/C=C/c2ccc([N+](=O)[O-])cc2)=Nc2ccccc2N1	-2	-7	3	.	-28
Cc1ccc(C)n1-n1cnc2scc(-c3cccs3)c2c1=O	-2	-28	-10	0	.
COCCOC(=O)c1c(NC(=O)CN2c3ccccc3CC2C)sc(C(N)=O)c1C (stereo not given)	0	-24	5	0	-25
Cn1c2c(c(=O)n1-c1ccccc1)CSCC2	.	.	.	.	-22
Cc1ccnc(N(C(=O)Nc2ccccc2)C2=NCC(C)(C)S2)c1	9.7*	-4	-32	.	7
CC1CCC2C(=O)N(c3ccccc3OC(=O)c3ccccc3F)C(=O)C2C1 (stereo not given)	9.5*	8	-21	0	-10
O=C(NC(=O)c1ccccc1O)c1ccc(C(F)(F)F)cc1	9.1*	28	-10	.	12
COc1ccc(N(CC(=O)N2CCOCC2)S(C)(=O)=O)cc1	.	.	.	.	-33
CN(C)S(=O)(=O)c1ccc(Cl)c(NC(=O)COC(=O)C2CSC3(C)CCC(=O)N23)c1 (stereo not given)	1	-7	0	1	.
O=C1C=C(Nc2ccc(Cl)cc2Cl)CC(c2ccco2)C1 (stereo not given)	9.7*	-5	-1	0	-31
COc1ccc(C2=NOC(C)(c3nnc(-c4ccc(Cl)cc4)o3)C2)cc1 (stereo not given)	.	.	.	.	-12
O=C(O/N=C1\CCS(=O)(=O)c2sccc21)c1ccccc1	6	24	-8	0	.
CCC(C)NS(=O)(=O)c1ccc(OCC(=O)Nc2ccc(F)cc2F)cc1 (stereo not given)	-1	-14	3	0	.
Oc1[nH]c2ccccc2c1N=NC(=S)N1CCOCC1	0	-15	31*	.	.
COc1ccc(-c2coc3cc(O)cc(O)c3c2=O)cc1	10*	4	.	0	.
CC1(C)Cc2ccccc2-c2n[nH]c(=S)n21	9.5*	-12	-18	0	3
Cc1cccc(C(CC(=O)NCc2ccco2)c2ccccc2)c1O (stereo not given)	-2	-16	-6	0	0
Cc1ccc(C(CC(=O)c2ccco2)SCCO)cc1 (stereo not given)	11*	-11	-11	0	.
COc1ccc(NC(=O)c2ccccc2SC)cc1	-4	90*	-12	0	9
C[C@H](NC(=O)OC(C)(C)C)C(=O)N/N=C/C1=Cc2ccccc2OC1	9.7*	-160	-20	.	-5
CC1CCCN(c2ccc(C(=O)NCC3CCCO3)cn2)C1 (stereo not given)	9.6*	-20	-4	0	-13
CC(C)CCN1C(=O)c2ccc(C(=O)NCC3CCCO3)cc2C1=O (stereo not given)	9.6*	3	-12	0	7
O=C(C[n+]1ccc(C(=O)NCc2ccccc2)cc1)c1ccc(OC(F)F)cc1	1	17	-19	0	19
O=C(CSc1ccccn1)C12CC3CC(CC(C3)C1)C2	1	51*	-2	0	10
SMILES	Wee1 degr inh	m-calpain inh	MDM2 E3 inh	Hsp70 act	Pf gamet viab
COc1ccc(OC)c(CNC(=O)CCN2C(=O)COc3ccccc32)c1	0	5	-12	0	.
COc1cccc(/C=N/NC(=O)c2cccs2)c1	3	-20	-18	.	5
Cc1ccc(SCc2cn3ccccc3n2)cc1	9.3*	8	-62	.	7
CCN(CC)CCSc1nc(O)c(-c2ccccc2)c(=O)n1-c1ccccc1	-2	6	-16	0	-18
COc1ccc(NC(=O)CN2C(=O)/C(=C3\SC(=S)N(C4CCS(=O)(=O)C4)C3=O)c3ccccc32)cc1 (stereo not given)	-4	56*	-14	.	0
O=C(N/N=C/c1ccc(OC(=O)c2ccco2)cc1)c1ccc[n+]([O-])c1	.	.	.	.	5
CCc1ccc(Nc2ccc(S(=O)(=O)N3CCOCC3)cc2[N+](=O)[O-])cc1	9.7*	31	-12	-1	-13
CCOC(=O)c1c(C)[nH]c(C)c1C(=O)CN1C(=O)NC2(CCC(C)CC2)C1=O (stereo not given)	-2	1	-10	-1	23
O=C1c2ccccc2C(=O)N1c1ccc(S(=O)(=O)N2CCN(c3ccccc3)CC2)cc1	9.4*	-46	2	0	.
CCn1c(CSCc2ccccc2)n[nH]c1=S	9.1*	-18	3	0	-16
O=C(CCCCn1c(=O)c2ccccc2n(CC(=O)Nc2ccc(F)cc2)c1=O)NCc1ccco1	-2	64*	3	0	-8
COc1cccc(CN(C)CC(=O)Nc2cccc(S(N)(=O)=O)c2)c1OC	9	28	5	0	-24
CCc1[nH]nc2c1C(C(C)C)C(C#N)=C(N)O2 (stereo not given)	.	14	7	.	-11
